# aDG glyco up: increases alpha dystroglycan glycosylation; Pro5-aDG cells, alpha-DG glycosylation AlphaScreen (IIH6); 0% Pro5, 100% B10-LARGE cell signal; activation, % at 10 µM; actives 0.22% (n = 360,000);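 active = activation of at least 8% versus controls, or a plate z-score of at least 8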;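 note: Pro5 are CHO cells carrying HIG-tagged alpha-DG that lacks glycosylation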
# proCasp3 act: procaspase-3 (human) activation; activation, % at 8.5 µM; P42574; AID 463141; recombinant procaspase-3 D3A, Ac-DEVD-pNA absorbance 405 nm; actives 0.11% (n = 330,000);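 active = activation above the mean of all tested compounds plus 3 SD, cut at about 21% in these data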;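 note: 0% = DMSO alone and 100% = DMSO wells spiked with extra 5 µM PC-3 D3A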
#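 Test system: Procaspase-3 D3A mutant, all three cleavage aspartates alanine | Dosing: Single dose, 8.5 µM nominal compound, 0.8% DMSO | Schedule: 1 h preincubation, 2 h reaction | Technique: 405 nm absorbance of p-nitroaniline, reads at 0 and 120 min | Repeats: One well per compound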
# MPTP inh: permeability transition pore inhibition; AID 602449; inhibition, % at 10 µM; actives 1.4% (n = 360,000); isolated mouse mitochondria, Ca2+ swelling absorbance, 30 min;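 active = inhibition of 50% or more, scaled per plate between neutral and stimulator controls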;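 note: 0% = DMSO wells given calcium and 100% = 1 mM EGTA wells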
# NR3A LBD binder: NR3A (human) ligand-binding domain modulation; NR3A LBD differential scanning fluorimetry, Tm shift; 0% = protein alone, 100% = glycine-bound protein; Tm shift relative to glycine control, % at 25 µM; actives 2.5% (n = 340,000);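 active = melting temperature shift of at least 10% of the positive control shift, at one fixed dose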
# procasp7 counter: activates human procaspase-7, counter-screen for procaspase-3 activators; actives 0.093% (n = 330,000); activation, % at 8.5 µM; P55210; AID 463210; recombinant procaspase-7, Ac-DEVD-pNA absorbance 405 nm; D23A/D198A/D206A triple mutant, cannot self-cleave; scale: DMSO 0, 5 µM enzyme 100;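 active = percent activation above the screen-wide mean plus 3 SD, cut at about 25% in these data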
# Target sequence (P55210 whole entry D23A/D198A/D206A): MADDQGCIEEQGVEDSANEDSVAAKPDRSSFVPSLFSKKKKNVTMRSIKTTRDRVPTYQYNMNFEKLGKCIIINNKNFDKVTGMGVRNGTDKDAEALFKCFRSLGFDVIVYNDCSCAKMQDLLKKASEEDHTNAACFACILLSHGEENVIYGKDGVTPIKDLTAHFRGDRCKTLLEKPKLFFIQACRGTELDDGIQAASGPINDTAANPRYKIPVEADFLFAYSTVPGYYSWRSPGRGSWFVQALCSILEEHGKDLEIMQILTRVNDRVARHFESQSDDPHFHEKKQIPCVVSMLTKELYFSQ
#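 Assay system: Uncleavable procaspase-7 mutant enzyme; Input: 2 µM procaspase-7 mutant as dispensed; Also added: DEVD-pNA substrate; Medium: Zinc-free HEPES pH 7.4 with 300 mM NaCl, 0.01% Triton X-100; Timing: 1 h compound preincubation, 2 h substrate cleavage, 25 °C; Measured by: Epi-absorbance of released pNA at 405 nm, two timepoints.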
# Rh123 counter: Rhodamine 123 counter-screen of mitochondrial pore hits. shares compounds with MPTP inh. isolated mitochondria, membrane potential, Rhodamine 123 fluorescence. inhibition, % at 10 µM. actives 78% (n = 5,000); in the data active = inhibition above about 22%;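 note: 0% = DMSO vehicle and 100% = positive control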
# MPTP swell DR: dose response confirmation of mitochondrial permeability transition pore inhibitors; shares compounds with MPTP inh; isolated mitochondria swelling, absorbance; IC50, µM; actives 58% (n = 780); AID 651561; in the data active = IC50 below about 20 µM
# MPTP cs DR: counter-screen for mitochondrial permeability transition pore inhibitors, dose response; shares compounds with MPTP inh; isolated mitochondria counterscreen, fluorescence read-out; IC50, µM; actives 49% (n = 780); AID 651564; in the data active = IC50 below about 80 µM
# * marks the source's active call; other numbers are inactive results; i = inactive; . = not tested or not shown. Hits are enriched below; roughly 3.7% of the tested compounds scored in any of these assays.
SMILES,aDG glyco up,proCasp3 act,MPTP inh,NR3A LBD binder,procasp7 counter,Rh123 counter,others
CC(=O)c1sc(Nc2nc3ccc(F)cc3s2)nc1C,0,-67,71*,1,-38,63*,
Cc1cc(Br)ccc1NC(=O)CCSc1ccccc1,0,-3,7,-2,0,.,
Cc1cc(=O)oc2ccc(OCc3ccccc3)cc12,0,0,-1,-1,1,.,
S=C(NCCCc1ccccc1)Nc1ccc(Cl)cc1,0,-2,97*,22*,-4,91*,
CCOc1ccccc1N1CCN(C(=O)c2ccc(OCC(=O)N3CCOCC3)c(OC)c2)CC1,2,3,0,1,3,.,
O=C(c1ccc(CSc2ccc(Cl)cc2)o1)N1CCOCC1,0,.,0,.,.,.,
CCC(CO)NCc1ccc(OCC(=O)Nc2cccc(C(F)(F)F)c2)c(OC)c1 (configuration not stated),4,-3,58*,-3,1,-14,MPTP swell DR=17*;MPTP cs DR=>80
Cc1nc2ccccc2c2c1CC(C(C)(Cl)Br)O2 (configuration not stated),1,4,60*,-1,5,84*,
CCCN(CC1CC1)C(=O)COC(=O)c1oc2c(F)cccc2c1C,0,1,0,-2,-4,.,
CCSc1ccc2c(c1)N(CCCN1CCN(C)CC1)c1ccccc1S2,1,4,96*,-1,7,-20,
C[C@H]1CN([C@@H](C)CO)C(=O)CCCn2nncc2CO[C@@H]1CN(C)Cc1cccc(C(=O)O)c1,0,.,0,.,.,.,
COc1cccc(OC)c1C(=O)NC(=S)Nc1ccc2c(c1)OCCO2,0,1,0,-1,-3,.,
COc1cc2oc3ccccc3c(=O)c2cc1OC,0,2,0,-4,-1,.,
CNC(=O)N(O)C1N(NC(=O)Nc2cccc3ccccc23)C(=S)SC1(C)C (configuration not stated),0,-13,-2,-22,-21,.,
O=C(NC(NC(=S)Nc1cc(Cl)ccc1Cl)C(Cl)(Cl)Cl)c1ccco1 (configuration not stated),0,-5,82*,14*,0,73*,
COc1ccc(C(=O)N2CC(c3ccccc3)CC2=O)cc1 (configuration not stated),0,-5,-2,2,6,.,
Cc1ccc(Nc2nc(N)c([N+](=O)[O-])c(N3CCCC(C)C3)n2)cc1C (configuration not stated),0,6,55*,-1,-3,-9,MPTP swell DR=i;MPTP cs DR=70*
C=CC(=O)Nc1cccc(CN2C(=O)N(c3cc(OC)cc(OC)c3)Cc3cnc(NCCCCN(CC)CC)nc32)c1,0,.,-1,-2,.,.,
Cc1ccccc1C(=O)Nc1nnc([C@@H]2C[C@H](O)[C@@H](CO)O2)s1,1,.,-2,.,.,.,
O=C(COc1cc(Cl)c(Cl)cc1Cl)Nc1ccncc1,1,2,76*,545*,14,88*,
Cc1ccc2c(c1)nnn2C1CCN(S(=O)(=O)c2ccc(C(=O)O)cc2)CC1,0,-7,-1,-2,4,.,
S=C(Nc1ccc(Cc2ccncc2)cc1)Nc1cccc(Cl)c1,0,-10,93*,0,-1,81*,
COC(=O)C(C)(C)ONC(=O)Nc1ccc(Br)cc1,0,-11,12,0,-2,.,
CCOC(=O)c1c(N2C(=O)Nc3cc(Cl)c(Cl)cc3N2O)sc2c1CCCCC2,0,-3,91*,-3,1,70*,
O=C(CSc1ccc(C(F)(F)F)cc1[N+](=O)[O-])Nc1ccc2ccccc2c1,0,-3,74*,35*,7,16,MPTP swell DR=>100;MPTP cs DR=>80
